Measurements taken from ChEMBL document CHEMBL1124764, “Cytotoxicity and antitumor activity of some tetrahedral bis(diphosphino)gold(I) chelates” (J Med Chem, 1990).

Key:
P388 [1] = test: In vivo maximally tolerated dose for B6D2F1 mice on an ip P388 leukemia every day for 5 days regimen; format: functional, organism-based; conditions: Mus musculus
In short: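 B6D2F1 mice inoculated ip with 10⁶ P388 leukemia cells. Complex in DMA or ethanol plus saline, with Cremophor-EL if needed, 0.5 mL, freshly made. Given ip days 1–5 starting 24 h after inoculation, at five log-spaced doses to find the MTD. Groups of six; untreated and cisplatin controls. Mortality checked daily for 45 days; end points MST and ILS.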

P388 [2] = test: In vivo maximum increase in lifespan produced in mice bearing ip P388 leukemia; format: functional, organism-based; conditions: Mus musculus
In short: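 B6D2F1 mice were inoculated ip with 10⁶ P388 leukemia cells. Complexes in DMA or ethanol plus saline (Cremophor-EL if precipitating) were given ip in 0.5 mL on days 1–5, starting 24 h after inoculation, at five log-spaced doses. Untreated and cisplatin controls were included. Mice were monitored daily for 45 days. ILS = % increase in median survival versus untreated controls, at MTD; >30% counted as active.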

[3] = (§1) In vivo maximum increase in lifespan produced in mice bearing ip B16 melanoma implanted tumor; format: organism-based
In short: (§2)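 M5076 sarcoma or B16 melanoma was maintained by serial transplantation in syngeneic mice and implanted ip. B6D2F1 mice received complexes ip daily for 10 days at five log-spaced doses encompassing the MTD. Activity was scored as increase in median lifespan versus untreated controls, at MTD; >25% ILS counted as active.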

Mus musculus = test: In vivo maximally tolerated dose for B6D2F mice on an every day ip for 10 days regimen.; format: functional, organism-based
In short: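 B6D2F1 mice with ip-implanted M5076 reticulum cell sarcoma or B16 melanoma, kept by serial transplant in syngeneic mice. Complex dissolved in minimal DMA or ethanol plus equal saline, with Cremophor-EL if it precipitated. Made just before use and given ip daily for 10 days at five log-spaced doses spanning the MTD. Activity judged by median lifespan prolongation.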

M5076 = test: In vivo maximum increase in lifespan produced in mice bearing M5076 reticulum cell sarcoma implanted tumor; format: functional; conditions: Mus musculus; in short: as §2
B16 [4] = test: In vitro concentration which inhibits cloning efficiency of B16 melanoma cells by 50% on a 2-h exposure was determined.; format: functional, cell-based, Mus musculus
In short: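 Clonogenic assay with B16 melanoma cells grown in monolayer culture. Cells were exposed to drug for 2 h, either in medium containing 10% fetal calf serum or in serum-free medium, and then cloned. IC50 is the concentration cutting cloning efficiency by 50%.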

B16 [5] = test: as §1; format: functional, organism-based; conditions: Mus musculus; in short: as §2

Bis [1,2-bis(diphenylphosphino)ethane] gold (I) Bromide Hydrate
MTD (uM day-1 kg-1) (P388 [1]): 2 | ILS (P388 [2]): 83%

Bis [1,2-bis(diphenylphosphino)ethane] gold (I) Nitrate [listing 1 of 2 here]
MTD (uM day-1 kg-1) (P388 [1]): 3 | ILS (P388 [2]): 90%

Bis [1,2-bis(diphenylphosphino)ethane] gold (I) 2-hydroxy-1-ethane sulphonate
MTD (uM day-1 kg-1) (P388 [1]): 2 | ILS (P388 [2]): 78%

Bis [1,2-bis(diphenylphosphino)ethene] gold (I) Chloride [listing 1 of 2 here]
ILS [3]: 35% | MTD (uM day-1 kg-1) (Mus musculus): 2 | ILS (M5076): 69% | MTD (uM day-1 kg-1) (P388 [1]): 2 | ILS (P388 [2]): 92%

Bis [1,2-bis(diphenylphosphino)ethane] gold (I) Methanesulfonate
MTD (uM day-1 kg-1) (P388 [1]): 2 | ILS (P388 [2]): 81%

Bis [1,2-bis(dipyridine-4-ylphosphino)ethane] gold (I) Chloride Hydrate; chloride
MTD (uM day-1 kg-1) (Mus musculus): 4 | MTD (uM day-1 kg-1) (P388 [1]): 6

Bis [1,2-bis[bis(5-H-dibenzophospholyl)ethane] gold (I) Nitrate
MTD (uM day-1 kg-1) (P388 [1]): 4 | ILS (P388 [2]): 61%

Bis [1,2-bis(diphenylphosphino)ethane] gold (I) Nitrate [listing 2 of 2 here]
IC50 (B16 [4]): 4 µM

Bis [(1-diphenylphosphino, 2-diethyl) ethane] gold (I) Chloride [listing 1 of 2 here]
MTD (uM day-1 kg-1) (Mus musculus): 2 | ILS (M5076): 46% | MTD (uM day-1 kg-1) (P388 [1]): 4 | ILS (P388 [2]): 54%

Bis [1,2-bis(diphenylphosphino)ethane] gold (I) Chloride Hydrate [listing 1 of 2 here]
IC50 (B16 [4]): 4.5 µM

Bis [1,2-bis[bis(3-fluorophenyl)phosphino)ethane] gold (I) Chloride
MTD (uM day-1 kg-1) (P388 [1]): 10 | ILS (P388 [2]): 55%

Bis [1,2-bis(diphenylphosphino)ethene] gold (I) Chloride [listing 2 of 2 here]
IC50 (B16 [4]): 2 µM

Bis [1,2-bis(diphenylphosphino)propane] gold (I) Chloride [listing 1 of 2 here]
ILS [3]: 34% | MTD (uM day-1 kg-1) (Mus musculus): 2 | ILS (M5076): 116% | MTD (uM day-1 kg-1) (P388 [1]): 3 | ILS (P388 [2]): 89%

Bis [1,2-bis(diphenylphosphino)propane] gold (I) Chloride [listing 2 of 2 here]
IC50 (B16 [4]): 0.6 µM

Bis [1,2-bis(diphenylphosphino)ethane] gold (I) Chloride Hydrate [listing 2 of 2 here]
ILS (B16 [5]): 38% | MTD (uM day-1 kg-1) (Mus musculus): 2 | ILS (M5076): 57% | MTD (uM day-1 kg-1) (P388 [1]): 3 | ILS (P388 [2]): 83%

Bis [1,2-bis(diphenylphosphino)ethane] gold (I) Iodide Hydrate
MTD (uM day-1 kg-1) (Mus musculus): 2 | ILS (M5076): 52% | MTD (uM day-1 kg-1) (P388 [1]): 2 | ILS (P388 [2]): 150%

Bis [1,2-bis(dipyridine-2-ylphosphino)ethane] gold (I) Chloride Hydrate; chloride
ILS [3]: 43% | MTD (uM day-1 kg-1) (Mus musculus): 8 | MTD (uM day-1 kg-1) (P388 [1]): 8 | ILS (P388 [2]): 75%

CISPLATIN
ILS [3]: 75% | MTD (uM day-1 kg-1) (Mus musculus): 5 | ILS (M5076): 103% | MTD (uM day-1 kg-1) (P388 [1]): 7 | ILS (P388 [2]): 125%

Bis [(1-diphenylphosphino, 2-diethyl) ethane] gold (I) Chloride [listing 2 of 2 here]
IC50 (B16 [4]): 5 µM

Bis [1,2-bis[bis(4-fluorophenyl)phosphino)ethane] gold (I) Chloride
MTD (uM day-1 kg-1) (P388 [1]): 3 | ILS (P388 [2]): 50%

Bis [1-dipphenyl,2-phenylmethylphosphino)ethane] gold (I) Chloride Hydrate; chloride
MTD (uM day-1 kg-1) (Mus musculus): 2 | MTD (uM day-1 kg-1) (P388 [1]): 3 | ILS (P388 [2]): 65%
